Legend:
Jurkat = test: Inhibition of Calcium release in jurkat cells; format: functional, cell-based; conditions: Homo sapiens
Outline: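 Jurkat cells loaded with Fluo-3, washed in HBSS with 1 mM CaCl₂, 1 mM MgCl₂, 10 mM HEPES, 2 mM probenecid, 1% FBS, pH 7.4. Final 3 × 10⁵ cells/mL. Compound added for 15 min at room temperature, then anti-CD3 (clone X35, final 0.25 µg/mL). FLIPR fluorescence followed for 13 min. Peak minus baseline plotted against concentration gives EC₅₀. Mean of two or more experiments in duplicate ± SD.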

[1] = target: Tyrosine-protein kinase Lck (Homo sapiens, UniProt P06239); test: Inhibition of p56 Lck tyrosine kinase
Chain of Tyrosine-protein kinase Lck (P06239 whole entry): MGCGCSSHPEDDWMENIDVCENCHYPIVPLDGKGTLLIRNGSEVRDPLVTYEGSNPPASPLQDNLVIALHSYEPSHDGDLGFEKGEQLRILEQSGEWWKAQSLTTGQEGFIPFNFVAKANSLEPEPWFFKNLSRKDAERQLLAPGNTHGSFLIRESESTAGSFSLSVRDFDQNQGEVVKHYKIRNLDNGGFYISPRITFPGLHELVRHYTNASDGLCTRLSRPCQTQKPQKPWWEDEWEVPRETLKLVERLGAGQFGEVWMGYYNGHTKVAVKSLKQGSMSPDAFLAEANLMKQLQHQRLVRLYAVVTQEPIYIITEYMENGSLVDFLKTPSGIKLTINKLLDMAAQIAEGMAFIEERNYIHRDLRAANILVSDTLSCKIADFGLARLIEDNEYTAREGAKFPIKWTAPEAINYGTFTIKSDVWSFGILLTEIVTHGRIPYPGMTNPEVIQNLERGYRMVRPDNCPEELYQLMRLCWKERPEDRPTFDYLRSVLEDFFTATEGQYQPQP

tissue or blood = format: functional, tissue-based; conditions: Homo sapiens
Homo sapiens = organism: Homo sapiens; test: Inhibition of IL-2 production in human whole blood; format: functional

Structure (SMILES)	EC50 (Jurkat)	IC50 [1]	EC50 (tissue or blood)	EC50 (Homo sapiens)
Cc1nc(O)c2c(ccc3nc(Nc4c(Cl)cccc4Cl)n(C)c32)c1CC(=O)N1CCCC1	270 nM	740 nM		
Cc1nc(O)c2c(ccc3nc(Nc4c(Cl)cccc4Cl)n(C)c32)c1CC(=O)N1CCN(C)CC1	1200 nM	440 nM		
CCNC/C=C/c1nc(O)c2c(ccc3nc(Nc4c(Cl)cccc4Cl)n(C)c32)c1C	9 nM	2 nM		
Cc1nc(O)c2c(ccc3[nH]c(Nc4c(Cl)cccc4Cl)nc32)c1C	180 nM	110 nM		
Cc1nc(O)c2c(cc(-c3ccc(F)nc3F)c3nc(Nc4c(Cl)cccc4Cl)n(C)c32)c1C	370 nM	50 nM		
Cc1c(CNCc2ccccc2)nc(O)c2c1ccc1nc(Nc3c(Cl)cccc3Cl)n(C)c12	4200 nM	2000 nM		
C=CC(O)c1nc(O)c2c(ccc3nc(Nc4c(Cl)cccc4Cl)n(C)c32)c1C (centres undefined)	1300 nM	570 nM		
COC(=O)/C=C/c1nc(O)c2c(ccc3nc(Nc4c(Cl)cccc4Cl)n(C)c32)c1C	70 nM	86 nM		
Cc1nc(O)c2c(cc(CNCCO)c3nc(Nc4c(Cl)cccc4Cl)n(C)c32)c1C	120 nM	26 nM		
Cc1nc(O)c2c(ccc3nc(Nc4c(Cl)cccc4Cl)n(C)c32)c1CCN1CCOCC1	270 nM	30 nM		
CCNC(=O)Cc1c(C)nc(O)c2c1ccc1nc(Nc3c(Cl)cccc3Cl)n(C)c12	600 nM	460 nM		
Cc1c(CO)nc(O)c2c1ccc1nc(Nc3c(Cl)cccc3Cl)n(C)c12	240 nM	770 nM		
Cc1c(/C=C/CN)nc(O)c2c1ccc1nc(Nc3c(Cl)cccc3Cl)n(C)c12	21 nM	2 nM	920 nM	3.3 µM
Cc1c(C=O)nc(O)c2c1ccc1nc(Nc3c(Cl)cccc3Cl)n(C)c12	450 nM	170 nM		
COC(=O)CCc1nc(O)c2c(ccc3nc(Nc4c(Cl)cccc4Cl)n(C)c32)c1C	230 nM	360 nM		
Cc1nc(O)c2c(ccc3nc(Nc4c(Cl)cccc4Cl)n(C)c32)c1CC(=O)N1CCOCC1	660 nM	120 nM		
